Screening results as filed in PubChem BioAssay.
STAT3 act – IL-6 driven STAT3 reporter potentiators, primary screen, U3A cells, luciferase, luminescence, MLSCN library; activation (% of control), % at 5.6 µM; 190,000 compounds, 0.91% hits; AID 871, 2007; IL-6 STAT3-luciferase reporter; 100% = signal with IL-6 EC80 alone;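 active = activation above the screen-wide mean of compound activation plus 3 SD, cut at about 130% in these data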
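Test system: Human STAT1-deficient U3A cells with stable STAT3-luciferase reporter | Also added: Interleukin-6, 33 ng/mL | Timing: Compound pre-incubation 1 h before IL-6, then 6 h stimulation at 37 °C | Technique: Luciferase reporter luminescence | Read-out: Percent of IL-6-only median luminescence | Benchmarks: IL-6-only wells as 100% reference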
STAT1 blocker – STAT1 signaling inhibitors, primary screen, cell-based, HTS, luciferase reporter. NIH 3T3 STAT1-luciferase reporter, IFN-gamma, luminescence. AID 920, 2007. 200,000 compounds, 0.35% hits. inhibition, % at 5.5 µM;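 active = inhibition above a set limit, the mean inhibition across all tested compounds plus 3 SD, cut at about 34% in these data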
TRAIL sens C8 – viability loss with TRAIL in NB7+C8 cells, primary screen, TRAIL sensitizer project, cell-based, ATPlite luminescence; inhibition (viability loss, TRAIL sensitization), % at 10 µM; AID 624354, 2012; 360,000 compounds, 1% hits;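 active = compounds causing at least 50% loss of cell viability in the single-dose screen, relative to plate controls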
STAT3 inh-1 – IL-6 driven STAT3 reporter inhibitors, primary screen, U3A cells, luciferase, luminescence, MLSCN library; IL-6 STAT3-luciferase reporter; host cell line lacks STAT1; inhibition, % at 5.5 µM; 190,000 compounds, 0.89% hits; AID 862, 2007;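 active = inhibition above the mean inhibition across all screened compounds plus 3 SD, cut at about 44% in these data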
PPC-1+TRAIL kill – compounds killing PPC-1 cancer cells with TRAIL present, primary screen, TRAIL potentiator project, ATPLite luminescence, uHTS | PPC-1 cells + TRAIL, ATPLite viability luminescence | cell killing (% activity), % at 4 µM or 5 µM | 220,000 compounds, 0.41% hits | AID 1443, 2008;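 active = cell killing above 50% in the first pass at 4 µM, then a duplicate retest at 5 µM averaging 50% or more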
STAT3 inh-2 – STAT3 reporter inhibitors, retest of hits, confirmation, U3A cells, luciferase, luminescence | AID 1265, 2008 | 1,200 compounds, 45% hits | shares compounds with STAT3 inh-1 | inhibition, % at 5.7 µM | IL-6 STAT3 luciferase reporter; cell line lacks STAT1;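 active = inhibition above the hit cutoff computed for the primary STAT3 screen, cut at about 44% in these data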
NFkB inh STAT3ct – NF-kB reporter inhibitors in human cells, confirmation, counter-screen for STAT3 inhibitor project, cell-based, HEK293T, luciferase, TNF-alpha stimulus; shares compounds with STAT3 inh-1; inhibition, % at 5.7 µM; TNF-alpha induced; 1,200 compounds, 36% hits; AID 1308, 2008;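 active = inhibition above the mean of solvent-only control wells plus 3 SD, cutoff set per campaign, cut at about 13% in these data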
STAT1 inh 2 – STAT1 reporter inhibitors, IFN-gamma induced, confirmation, counter-screen for STAT3 inhibitor project, cell-based, NIH 3T3, luciferase luminescence; shares compounds with STAT3 inh-1; NIH 3T3 STAT1-luciferase reporter; inhibition, % at 5.7 µM; 1,200 compounds, 27% hits;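 active = inhibition above the mean plus 3 SD of solvent-only control wells, limit set per screening run, cut at about 16% in these data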
Hits are given with their value; n = inactive; x = no result given; ! = not confirmed by another sample. The list is not random: actives were taken first. Their share in the collection is about 1.8%.

SMILES | STAT3 act | STAT1 blocker | TRAIL sens C8 | STAT3 inh-1 | PPC-1+TRAIL kill | STAT3 inh-2 | NFkB inh STAT3ct | STAT1 inh 2
CCC(C)(C)C1CCC(NC(=O)c2ccc(S(=O)(=O)N3CCOCC3)cc2)CC1 (stereo not given) | x | x | n | x | x | x | x | x
CCNC(=S)Nc1ccc(N2CCCCC2)cc1 | n | n | n | n | n | x | x | x
O=C(NC1CCCCC1)C(c1ccccc1F)n1c(=O)c(-c2cc3ccccc3[nH]2)nc2ccccc21 (stereo not given) | x | x | n | x | x | x | x | x
Cc1ccc(-n2c(C)nc3c(cnn3-c3ccc(F)cc3)c2=O)cc1 | n | n | n | 53 | n | n | n | n
O=C(CSc1nnnn1C1CC2CCC1C2)Nc1ccnc2ccccc12 (stereo not given) | n | n | n | 81.3 | n | 88.8 | 42.0 | 32.5
CCC(C)N(C(=O)Cn1nnc(-c2ccc(F)cc2)n1)C1CCS(=O)(=O)C1 (stereo not given) | x | x | n | x | x | x | x | x
COc1ccc(-c2csc(N3C(=N)SCC3=O)n2)cc1 | n | n | n | 50 | n | n | n | n
Cc1ccc(-c2cnc3c(Cl)c(C)nn3c2)cc1 | n | n | n | 82 | n | n | 22 | n
CCCOc1ccc(/C=C/C(=O)Nc2ccc([N+](=O)[O-])cc2)cc1 | n | n | n | 72.0 | n | n | 15.3 | n
COc1ccc(-c2cnc3ccccc3n2)cc1NC(=O)CNC(=O)c1ccccc1 | x | x | n | x | x | x | x | x
Oc1ccc(-c2n[nH]c(=S)n2-c2ccc3c(c2)OCCO3)c(O)c1 | n | n | n | 47.5 | n | 43.5 | n | n
Cc1ccc(-c2nc(-c3cccnc3)no2)cc1 | n | n | n | n | n | x | x | x
Cc1ccc(-n2cc(C(=O)c3ccccc3O)cn2)cc1 | n | n | 60.0 | 79.1 | n | n | 37.3 | n
Cc1ccc(NC(=O)CN2C(=O)NC3(CCCCC3)C2=O)cc1S(=O)(=O)N1CCOCC1 | x | x | n | x | x | x | x | x
Cc1ccc(C)c(S(=O)(=O)N2CCCC2CNC(=O)C(=O)NC2CCCC2)c1 (stereo not given) | x | x | n | x | x | x | x | x
CCCCn1c(N)c(N(CCOC)C(=O)CCS(=O)(=O)c2ccc(Cl)cc2)c(=O)[nH]c1=O | x | x | n | x | x | x | x | x
COc1ccc(Cc2noc(CN3CCC(c4ccncc4)CC3)n2)cc1OC | n | n | n | 59.5 | n | n | 14.0 | n
CC1CCC2C(=O)N(c3ccc(Cc4ccncc4)cc3)C(=O)C2C1 (stereo not given) | n | n | n | 73.7 | n | 70.4 | 23.3 | 21.4
CN1CCN(/N=C/c2c3ccccc3c(Cl)c3ccccc23)CC1 | n | n | n | n | n | x | x | x
O=C(c1cc(COc2ccc3ncccc3c2)on1)N1CCCCCC1 | n | n | n | 53.2 | n | 59.2 | 12.9 | n
O=C(Nc1ccc(Cc2ccncc2)cc1)c1ccc(S(=O)(=O)N2CCCC2)cc1 | n | n | n | 68 | n | 66 | 15 | n
Cc1ccc2c(c1)C(N1CCCC1=O)CC(c1ccco1)N2 (stereo not given) | n | n | 48 | 70 | n | n | n | n
COc1ccccc1-n1c(-c2ccccc2)c[n+]2c1CCc1ccccc1-2 | n | 34.1! | n | 86.0 | n | 74.0 | n | 20.7
CCc1ccc(CNC(=O)c2cc3c(C)nc4ccccc4c3o2)cc1 | n | n | n | 52.5 | n | n | n | n
CCN(CC)c1ccc(Nc2nc(-c3cccnc3)cs2)cc1 | x | x | n | x | x | x | x | x
SMILES | STAT3 act | STAT1 blocker | TRAIL sens C8 | STAT3 inh-1 | PPC-1+TRAIL kill | STAT3 inh-2 | NFkB inh STAT3ct | STAT1 inh 2
Oc1ccc(N=Nc2ccc3c(c2)OCCO3)c2cccnc12 | n | n | n | 62.9 | n | n | n | n
C[C@@H]1CN([C@@H](C)CO)C(=O)CCCn2nncc2CO[C@H]1CN(C)Cc1ccccc1C(F)(F)F | x | x | n | x | x | x | x | x
O=C(O)c1cccc(-c2nnn(Cc3ccccc3Cl)n2)c1 | n | 44.0 | n | 69.9 | n | 61.2 | 37.4 | 40.0
COc1ccc(Cc2nnc(NC(=O)c3ccccc3F)s2)cc1 | x | x | n | x | x | x | x | x
O=C(Nc1nc(-c2ccc3c(c2)OCCO3)cs1)c1ccc(S(=O)(=O)N2CCCCC2)cc1 | n | n | n | 45 | n | 62 | 18 | n
Cc1csc(NC(=O)c2cc(C)on2)n1 | x | x | n | x | x | x | x | x
O=C(Nc1ccc(Cl)c(Cl)c1)Nc1ccccc1C(=O)O | n | n | 63 | 53 | n | n | n | n
O=C1CNC(=S)N1CCc1ccc(O)c(O)c1 | x | x | n | x | n | x | x | x
Cc1cn2nc(N)c3ccccc3c2n1 | n | n | n | n | n | x | x | x
CC1(C)CC(N2CCN(c3ccccc3)CC2)=CC(=[N+]2CCCC2)C1 | n | n | n | 80.4 | n | 76.8 | n | 27.0
CCOc1cc(C2Nc3ccccc3C(=O)N2c2ccccc2)ccc1O (stereo not given) | n | n | n | n | n | x | x | x
COc1ccc(-c2nc(-c3ccc(Br)o3)no2)cc1 | n | n | n | 49 | n | n | n | n
COc1cccc(CNC(=O)c2cc3c(C)nc4ccccc4c3o2)c1 | n | n | n | 45.9 | n | n | n | n
N=c1c2c(n(Cc3cccc(Cl)c3)c3c1CCC3)CCCC2 | n | n | n | 54.2 | n | 45.0 | n | 24.7
CCN(C(=S)Nc1cccnc1)c1ccccc1 | n | n | n | n | n | x | x | x
c1ccc(CC2CCN(c3ncnc4sccc34)CC2)cc1 | n | n | n | 83.2 | n | 78.9 | n | n
CC(=O)c1ccccc1NC(=O)c1ccc(OCc2c(C)noc2C)cc1 | x | x | n | x | x | x | x | x
Cc1nc2nc(-c3ccc(Cl)cc3)cn2nc1C | n | n | n | 66 | n | n | n | n
C[n+]1c2n(c3ccccc31)N=C(c1ccc(Cl)cc1)CS2 | n | n | n | n | n | x | x | x
O=C(Nc1ccc(Cl)cc1)Nc1ccccc1C(=O)O | n | n | 75 | 62 | x | n | n | n
CC[C@]12c3[nH]c4ccccc4c3CCN1C(=O)C(CC(=O)NCCC1=CCCCC1)C[C@@H]2C(=O)N1CCN(C(=O)C2CC2)CC1 (stereo not given in full) | x | x | n | x | x | x | x | x
O=C1c2ccc(Br)cc2C(=O)N1c1ccc(Cc2ccncc2)cc1 | n | n | n | 59 | x | 59 | n | n
CCOc1ccc(NC(=O)Nc2cccc(C)n2)cc1 | x | x | n | x | x | x | x | x
CCOC(=O)Cc1csc(SCC(=O)c2c(N)n(CC(C)C)c(=O)n(C)c2=O)n1 | n | n | n | 64 | n | 52 | n | n
CCN1/C(=C/c2ccc3ccccc3[n+]2CC)C=Cc2ccccc21 | n | n | 58.9 | 91.6 | n | 89.7 | 51.7 | 22.4
